From the EternaBench riboswitch data

Tested on: MS2 coat protein
Assay: apparent Kd, MS2 coat protein; higher = weaker binding; RNA-MaP array; FMN 200 µM where present
Outline: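 Apparent Kd: the median of filtered binding-curve fits from single clusters. Designs were transcribed on Illumina sequencing-chip clusters by stalled E. coli RNA polymerase and titrated with SNAP-549-labelled MS2 coat protein from 0.7 or 1.5 nM, doubling to 3 µM, in 100 mM Tris-HCl pH 7.5, 80 mM KCl, 4 mM MgCl2, BSA, DTT, yeast tRNA and Tween-20. Each series ran without and then with constant ligand, and green signal was normalised to red-channel RNA signal and control-cluster median Fmax.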

[1] = designed as: OFF switch for flavin mononucleotide, no ligand
[2] = ligand present: flavin mononucleotide, designed as: OFF switch for flavin mononucleotide
[3] = designed as: ON switch for flavin mononucleotide, no ligand
[4] = ligand present: flavin mononucleotide, designed as: ON switch for flavin mononucleotide

Sequence	apparent Kd [1] [nM]	apparent Kd [2] [nM]	apparent Kd [3] [nM]	apparent Kd [4] [nM]
GUCAGCUCGUGAGGAUAUACAUCACUGCUUCGGCAGUGUAUUAAGACUACAUGAGGAUCACCCAUGUAGAAGGCACGAGCUGAU	17.4	17.9		
GUCAGCUCGUGAGGAUAUACAUGUGCUGGAGACAGCACUAAUUAAAUCACAUGAGGAUCACCCAUGUAGAAGGCACGAGCUGAU	16.6	26.4		
GUCAGCUCGUGAGGAUAUACAUGUGCUGGAGACAGCACUAUUGUGUUCACAUGAGGAUCACCCAUGUAGAAGGCACGAGCUGAU	18.3	85.5		
GUCAGCUCGUGAGGAUAUACAUGUGCUGGAUACAGCACUAAAGUUUUCACAUGAGGAUCACCCAUGUAGAAGGCACGAGCUGAU	15.3	33.9		
GUCAGCUCGUGAGGAUAUACGACACUGCUUCGGCAGUGUAUUAAGAUCACAUGAGGAUCACCCAUGUAGAAGGCACGAGCUGAU	8.64	145		
GUCAGCUCGUGAGGAUAUUCAACACUGCUUCGGCAGUGUAUUAAGAUCACAUGAGGAUCACCCAUGUAGAAGGCACGAGCUGAU	5.79	10.8		
GUCAUGUUAGGAUAUCUGACAUGUGACUUCGGUCACUGUCCAGAGAAGGAACAUGAGGAUCACCCAUGUUGGAC	55.6	63.9		
GUCCGGAGGGAGAAGGGCUAGGAGGUCCAGCUUAUGUGUGUUGCAACAUGAGGAUCACCCAUGUAGCAGGAUAUCCCUUUUACA	47	233		
GUCGAAACCAUACUGGUCGACGGUCAGGAUAUACAUGAGGAUCACCCAUGUGCUAUUGAUACUAUGUAGAAGGGACCCACCGCA	15.2			
GUCGGAAACGACAAAAGUAGCAUACGAGAAGGCUGAUCCACGACAUGAGGAUCACCCAUGUACUUAGAGGAUAUUGGAUGCUAC			110	26.1
GUCGGAAACGACAAAGUAGCAUAGGAGGAUAUUCAUCCUCACAUGAGGAUCACCCAUGUAAAUUGGGAGAAGGCCUAUGCUACA			515	301
GUCGUACAAGGAUAUACGGUGAGCUGUGAGUUAUCUGGGACACAUGAGGAUCACCCAUGUAGAAGGUGUCGACA	310	470		
GUCGUGUGAGGAUAUGGAUAGACGCAGUGACAGUCAGCGACCUAGAAGGCACAUGAGGAUCACCCAUGUAUGUG	47.2	100		
GUCUACCUAGGAUAUACAUGAGGAUCACCCAUGUACAGUUUCGUCUAGGGAUACUCGCGUAGAAGGAGGUAGAU	32.2	22.9		
GUCUCAGCUGAGGAUAUUAUCUGGCUCGACCGAUAAGAAGGCAGUACAUGAGGAUCACCCAUGUGGUUCGUUCG	37.6	84.9		
GUCUGAUUGUAGAAGGUACUUAAUACUCAUGUAACAUGAGGAUCACCCAUGUAUCAUCAAUAUUGUAAGGAUAUACAAAUCUCA			150	28.4
GUCUUUUUACAGAAGGUGUUUAACAUGAGGAUCACCCAUGUAUAUAUGGUUAAAUUUGAUAAUAACAAGGAUAUGUACUAAUCA			53.4	46.4
GUGAAACAUGAGGAUCACCCAUGUGAGGAUAUGAUACUAUGUACUUCGGUACAUAGUAUCAGAAGGCACAGUGA	96.1	282		
GUGAAGAUAGCAGGAUAUCUAUUUCCUACAUGAGGAUCACCCAUGUAGGUGAUUAGCCGAGUAAAGGAGAAGGGCUAUCUUUAC			6.62	5.81
GUGAAGUAAGGAUAUAGUGGAAAAGAUAAGGUAUGAGAGUUCUAGAAGGUACAUGAGGAUCACCCAUGUUAGGG	301	186		
GUGACGAAUGUAGGAUAUGCUGAGGAAUACUCAGCAGAAGGACAUGAGGAUCACCCAUGUACUAUGAGUGAAUAAUAACGUCAC	77.4	881		
GUGACGAAUGUAGGAUAUGCUGAGGAAUACUCAGCAGAAGGACAUGAGGAUCACCCAUGUCAUCCUUAUAAUAAAUAACGUCAC	12.6	18.1		
GUGAGACAUGAGGAUCACCCAUGUCAGGAUAUGAUACUAUGUACUUCGGUACAUAGUAUCAGAAGGGACAGUGA	53.6	66.7		
GUGAGCUCGUGAGGAUAUACAACACUGCUUCGGCAGUGUAUUAAGAUCACAUGAGGAUCACCCAUGUAGAAGGCACGAGCUGAU	14.5	272		
GUGCACAUUCGAGGAUAUCGGAGAGAGAUCAUUCGAGAAGGCGAUUCAUGAUGUAUUAUCCUGGACAUGAGGAUCACCCAUGUG			361	107
GUGCACAUUCGAGGAUAUCGGAGAGGAGUCCUUCGAGAAGGCGAUUCGUGCCGUGUUAUUCUGGACAUGAGGAUCACCCAUGUG			106	35.7
GUGCAUUACGAGAAGGCGUACUGGUGAAUAUAAAACGACAAAGGUACAUGAGGAUCACCCAUGUACGAGGAUAUCGAUUUGGCU	11	39.7		
GUGCCUAACUAGAAGGCAGUGUGCAAAGCAUUCUGAGGAUAUGGGUUCCGGAAACGGACAUGAGGAUCACCCAUGUGGCACAAA			424	26.7

Sequence	apparent Kd [1] [nM]	apparent Kd [2] [nM]	apparent Kd [3] [nM]	apparent Kd [4] [nM]
GUGCCUCAGAACAUGAGGAUCACCCAUGUGCUGCGGGCACCGUAGGAUAUGAUGGUACGCUACCAUCAGAAGGAUGAUGGUACC			4.83	4.92
GUGCCUUAUGAGAAGGCGAUCAUGAAACAUGAUCGAGGAUAUCAUGAAAACAUGAGGAUCACCCAUGUAUGGGUAUUAUGGUAC			107	27.8
GUGCCUUGGGAGAAGGCAGUAUGCAAAGCAUUCUGAGGAUAUCCAUACCGGAAACGGACAUGAGGAUCACCCAUGUGGCACAAA			18.5	7.52
GUGCGGGUGCCACAGGAUAUACGUGGAUCGACAUGAGGAUCACCCAUGUAUAUCCUAAUAAUUGCGUAGAAGGGUGGUCAGCCGU			845	149
GUGCUCGUGUAAGGAUAUGCAGCCGUUUCGGCUGCAGAAGGUACUAUAAUACAUGAGGAUCACCCAUGUCUCUAUUGUUUGGUG			120	153
GUGCUCGUGUGAGGAUAUGCUUCCGUUUCGGCUGCAGAAGGUACUAUUAUACAUGAGGAUCACCCAUGUCGCUUUUCUCCGGUG			26.6	27.5
GUGGACGUCGUAGGAUAUGUAGGAUAUUCCUACAUGAGGAUCACCCAUGUUGAAAUGGAAGAAGGACAGAAGGACGAUGUCCAG			58.5	12.7
GUGGUACAUGAGGAUCACCCAUGUCAGGAUAUCGCGUGGUUUUUUGCGGCCGCGCGCGCGAGAAGGGACGUCUU	36.3	43.3		
GUGGUACAUGAGGAUCACCCAUGUGUGGGCGCAUGAGGAUAUGUCAGUCCCUGAAGUACGAUAGAAGGCAUGGUGA			201	302
GUGGUACAUGAGGAUCACCCAUGUUAGGAUAUCGCGUGAGGUUUUACUUCCGCACACACGAGAAGGGACGUCUU	32.9	28		
GUGGUCAGACAUGAGGAUCACCCAUGUGGAAUAAAUAACAACUAGGAUAUAUAAUAUAGGAUAUAAUAGAAGGAGUGAUUGGUG			141	188
GUGGUCAGACAUGAGGAUCACCCAUGUGGAAUAAAUAAGGAGAAGGAUAUGCAAUAUAGGAUAUAGCAGAAGGUUUGGUUGGUG			95.8	111
GUGGUGCAUAUACGUGGAUGUACAUGAGGAUCACCCAUGUAAGAGGAUAUGCGGAUACUAGCUCAGCAGAAGGCUUACAAAUGA	30.3	240		
GUGGUGGGUUGAGGAUAUUGGUUGUUGUUGUCCCACAUGAGGAUCACCCAUGUGGGUUGUGGUUUUGAGAAGGUUGGUUGCCGG			18.8	16.6
GUGGUUCUCGUAGGAUAUGUAGGAUAUGCCUACAUGAGGAUCACCCAUGUUCGCAUGGCAGAAGGACAGAAGGACGAUCACCAG			54.6	27.7
GUGUACAGAGGAUAUACAUAAGCUAGGAAACUAGCAUCCUCACAUGAGGAUCACCCAUGUAGAAGGCUGUACAC	305	19.6		
GUGUACAGAGGAUAUGCACGAGUAGUUACGAAAGUAACUAUACAUGAGGAUCACCCAUGUAGAAGGCUGUACAC	13.5	16.6		
GUGUAGAGAGGAUAUACAUGAGGAUCACCCAUGUGAAUAAGAUAGAAUAAGAUAAAGUGUAGAAGGUUUAGUGU	43	34.2		
GUGUAGAUAGGAUAUACGUGAGUCUAGCGAAGCUAGAUUCUACAUGAGGAUCACCCAUGUAGAAGGGUCUACAC	16.1	18.6		
GUGUAGAUAGGAUAUGCGUGAGUCUAGCGAAGCUAGGCUCUACAUGAGGAUCACCCAUGUAGAAGGGUCUACAC	21	18.1		
GUGUAGAUAGGAUAUGCUGGAAUCUAGCGAAGCUAGGUUCUACAUGAGGAUCACCCAUGUAGAAGGGUCUACAC	33.4	22.6		
GUGUAGAUAUCAGGAUAUCUAUUUCCUACAUGAGGAUCACCCAUGUAGAUGAUCACCCAUGUAAAGGAGAAGGGAUAUCUAUAC			192	156
GUGUCGGGAGGAUAUGCGUGGAUUGUUCUCGUAUGGUGUCUACAUGAGGAUCACCCAUGUAGAAGGUCUGGCGC	20.8	61.1		
GUUAAGGUAGGAUAUACGAUAAUAUAGGGUAGAUAUAGAACACAUGAGGAUCACCCAUGUAGAAGGACCAAUUG	29.5	88.9		
GUUAAUUUCGAAGGAUAUGGAUACAUGAGGAUCACCCAUGUAUAAAAUGAGAUCUAUUAUAUGAUCCAGAAGGUCGUUUUUUAU	36.5	69.6		
GUUAGGCAUGUAGGAUAUCCAUUGCGUCGCGUUGGAGAAGGGCAGCACACAUGAGGAUCACCCAUGUGGUCUCCCAUGAUGUGU	215	254		
GUUAGUAUCUAGGAUAUCUAGUACAUAGUAUCUAGAGAAGGAGAUACAUGAGGAUCACCCAUGUUCUGUGUUCU	25.4	70.4		
